H69AR growth 86K = proliferation blockers of H69AR lung cancer cells, primary screen, cell-based, human, 86K library; 85,000 tested, 6% active; AID 598, 2007; H69AR lung tumor viability, ATP luminescence, 72 h; stronger effect = lower value; viability, % at 10 µM;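 active = viability at or below 40%; inactive = viability above 40%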;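 also: multidrug resistant small cell line overexpressing MRP-1 efflux transporter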
Pyk2 oligo antag = antagonists of Pyk2 self-association, primary screen, Q293 cells, FERM NanoBiT luminescence, HTS; stronger effect = lower value; 99,000 tested, 0.83% active; AID 1347419, 2020; z-score (the deposit names both 25 µM and 10 µM); Protein-tyrosine kinase 2-beta (Homo sapiens), Q14289;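 active = Z-score of -3 or lower, scaled per plate to the spread of control and sample wells; inactive = z-score above -3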;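 also: negative z-score means lost luminescence so less FERM oligomerization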
Target sequence (Q14289 whole entry, looked up): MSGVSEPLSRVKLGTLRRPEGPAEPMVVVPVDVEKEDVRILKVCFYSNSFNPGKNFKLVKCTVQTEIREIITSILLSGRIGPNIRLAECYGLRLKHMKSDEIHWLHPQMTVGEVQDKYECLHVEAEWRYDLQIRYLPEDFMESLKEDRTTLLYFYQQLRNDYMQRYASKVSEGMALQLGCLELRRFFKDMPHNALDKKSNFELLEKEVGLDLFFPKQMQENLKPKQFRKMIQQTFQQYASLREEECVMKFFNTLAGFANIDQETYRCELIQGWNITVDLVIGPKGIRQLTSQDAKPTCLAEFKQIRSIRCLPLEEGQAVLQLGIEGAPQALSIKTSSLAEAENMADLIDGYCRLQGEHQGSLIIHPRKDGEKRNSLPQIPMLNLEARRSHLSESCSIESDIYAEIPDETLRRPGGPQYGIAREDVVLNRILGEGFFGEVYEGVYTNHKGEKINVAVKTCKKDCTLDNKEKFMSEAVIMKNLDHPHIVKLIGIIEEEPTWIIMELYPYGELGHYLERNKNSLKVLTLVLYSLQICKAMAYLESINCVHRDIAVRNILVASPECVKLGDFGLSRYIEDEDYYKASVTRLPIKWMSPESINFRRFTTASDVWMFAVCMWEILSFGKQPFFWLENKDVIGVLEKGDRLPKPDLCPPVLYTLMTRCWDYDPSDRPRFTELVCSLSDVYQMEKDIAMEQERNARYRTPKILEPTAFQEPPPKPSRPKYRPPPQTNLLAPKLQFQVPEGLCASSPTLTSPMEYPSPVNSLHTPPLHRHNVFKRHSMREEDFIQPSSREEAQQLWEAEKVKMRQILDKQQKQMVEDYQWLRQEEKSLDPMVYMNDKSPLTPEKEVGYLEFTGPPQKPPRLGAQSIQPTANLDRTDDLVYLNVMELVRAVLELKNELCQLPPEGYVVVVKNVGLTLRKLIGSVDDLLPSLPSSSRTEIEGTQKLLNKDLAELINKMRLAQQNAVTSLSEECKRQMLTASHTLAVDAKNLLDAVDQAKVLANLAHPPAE
HCT116 PTEN-null = growth suppression of PTEN-null HCT116, primary screen, cell-based, CellTiter-Glo | HCT116 PTEN-null viability, 60 h; stronger effect = lower value | viability, % at 10 µM | 140,000 tested, 1.2% active | AID 827, 2007;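 active = viability at or below a set limit, 4 SD under the median of all tested compounds, cut at about 3.7% in these data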;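 also: PTEN knockout HCT116 line with beta catenin targeted HCT116 as companion control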
Fibroblast inh = antiproliferative effect on LL 47 fibroblasts – human, LL 47 cells, CellTiter-Glo luminescence, primary screen; LL 47 human lung fibroblast viability, ATP luminescence; stronger effect = lower value; viability, % at 10 µM; 85,000 tested, 1.1% active;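 active = viability at or below 50% in the single dose screen; inactive = viability above 50%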;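 also: compound exposure lasted 72 h before the ATP readout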
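Assay system: human lung fibroblast line LL 47, low passage. Input: 1,150 fibroblasts seeded per well. Times: overnight cell rest, 72 h compound treatment at 37 °C. Evaluation: % viability of median cell-only signal. Technique: luminescent ATP detection, CellTiter-Glo. Control set: cell-only wells, no compound.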
bCat KO growth = primary screen for growth suppressors in beta-catenin knockout HCT116 cells (colon tumor, human); HCT116 beta-catenin knockout viability, CellTiter-Glo, 60 h; stronger effect = lower value; viability, % at 10 µM; 140,000 tested, 1.5% active; AID 818, 2007;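 active = viability at or under a set limit, the compound median less 4 SD, cut at about 6% in these data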
HUVEC inhibit = inhibitors of HUVEC proliferation, primary screen, cell-based, 384-well; CellTiter-Glo luminescence, 72 h; stronger effect = lower value; viability, % at 10 µM (by protocol); 86,000 tested, 1.1% active; AID 648, 2007;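 active = viability at or below 30%; inactive = viability above 30%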
Large screens that a line does not name were inactive. Many of the other results were omitted from the sample, so hits are more common in it than they were.

Cc1ccc(NC2=NCC(=O)N2C2CCCC2)c(C)c1	none
O=C(Nc1nccs1)c1c(O)c2cccc3c2n(c1=O)CCC3	H69AR growth 86K 4.0, Fibroblast inh 49 (no result: Pyk2 oligo antag)
c1ccc(-c2nc(NCC3CCCO3)c3oc4ccccc4c3n2)cc1 (configuration not stated)	none
Cn1c(C(=O)NCCCN2CCOCC2)cc2c(=O)n(C)c3ccccc3c21	none (no result: Pyk2 oligo antag)
CCOC(=O)c1[nH]c(C)c(C(=O)Nc2ccc(Cl)cc2)c1C	none (no result: Pyk2 oligo antag)
Cc1nn(Cc2ccc(Cl)cc2Cl)c(C)c1NC(=O)c1ccc(COc2cc(Cl)ccc2Cl)o1	none (no result: H69AR growth 86K, Fibroblast inh, HUVEC inhibit)
N#C/C(=C\C1CC2C=CC1C2)c1nc2ccccc2[nH]1 (configuration not stated)	none
Cn1c(NC(=O)c2ccccc2)c(-c2ccccn2)c(=O)c2ccccc21	none
CCOC(=O)c1ccc(NC(=O)CCc2nc(-c3ccccc3Cl)no2)cc1	H69AR growth 86K 29.3
O=C(O)CCN1CC2([N+](=O)[O-])C=CC(=O)C([N+](=O)[O-])(C1)C2CC(=O)c1ccccc1 (configuration not stated)	none (no result: H69AR growth 86K, Pyk2 oligo antag, Fibroblast inh, HUVEC inhibit)
Cc1c(CCOC(=O)C2C3CC4CC(C3)CC2C4)sc[n+]1CC(=O)c1ccc(Br)cc1 (configuration not stated)	H69AR growth 86K 0.9, HUVEC inhibit 2.6
CCOc1ccc(CC(=O)Nc2c(C(=O)Nc3ccccc3)oc3ccccc23)cc1OCC	H69AR growth 86K 35
Cc1ccc(-c2noc(CCC(=O)NC3CCCc4ccccc43)n2)cc1 (configuration not stated)	H69AR growth 86K 20
COc1ccc(-c2nc(CSCC(=O)NC3CCCc4ccccc43)c(C)o2)cc1OC (configuration not stated)	none
O=C(Nc1nc(-c2ccccc2)cs1)C1CCCCN1S(=O)(=O)c1ccccc1 (configuration not stated)	Pyk2 oligo antag -3.7
O/N=C(\c1ccc(Cl)cc1)c1cc2ccccc2o1	H69AR growth 86K 1.9
O=C(COC(=O)C1(c2ccc(F)cc2)CCCC1)N1CCc2ccccc21	none (no result: H69AR growth 86K, Pyk2 oligo antag, Fibroblast inh, HUVEC inhibit)
O=C(CSc1ccsc1[N+](=O)[O-])N1CCN(c2ccc(Cl)cc2)CC1	none (no result: H69AR growth 86K, Fibroblast inh, HUVEC inhibit)
Cn1c(CCN2CCN(c3ccc(F)cc3)CC2)nc2cc(NC(=O)c3ccco3)ccc21	none
CCc1nnc(NC(=O)CSc2nc3c(cc2C#N)CCC3)s1	none
COc1cc(C(=O)N2CCC(O)(c3ccccc3)CC2)cc(OC)c1OC	none (no result: H69AR growth 86K, Fibroblast inh, HUVEC inhibit)
CCOC(=O)c1sc(NC(=O)C2C3C=CC(C3)C2C(=O)O)nc1C (configuration not stated)	none
Cc1ccccc1NC(=O)c1c(O)c2cccc3c2n(c1=O)CC3	none (no result: Pyk2 oligo antag, HCT116 PTEN-null, bCat KO growth)
CC(=O)Nc1c(C(=O)C2CC2)oc2ccccc12	none
Cc1ccc2oc(-c3cccc(NC(=S)NC(=O)/C=C/c4ccco4)c3)nc2c1	none (no result: H69AR growth 86K, Fibroblast inh, HUVEC inhibit)
COc1cc(C(=O)Nc2ccc(N(C)C)cc2)cc(OC)c1OC	H69AR growth 86K 33.4
COc1ccc(Cl)cc1NC(=O)Nc1cccc([N+](=O)[O-])c1C	bCat KO growth 3.1 (no result: H69AR growth 86K, Fibroblast inh, HUVEC inhibit)
Cc1cccc(NC2=C(NC(=O)c3ccccc3)C(=O)c3ccccc3C2=O)c1	bCat KO growth 3.6 (no result: H69AR growth 86K, Pyk2 oligo antag, Fibroblast inh, HUVEC inhibit)
N#CCCn1ncn(-c2ccccc2)c1=S	none
Cc1cc2nnc(SCC(=O)NCc3cccs3)n2c2ccccc12	H69AR growth 86K 24
Cc1ccc(NC(=O)c2ccc(Nc3c([N+](=O)[O-])cc([N+](=O)[O-])cc3[N+](=O)[O-])cc2)cc1	HCT116 PTEN-null 2.3, bCat KO growth 4.5 (no result: H69AR growth 86K, Pyk2 oligo antag, Fibroblast inh, HUVEC inhibit)
Clc1ccc(C2=C3CCCCn4c(-c5ccccc5)c[n+](c43)C2)cc1	H69AR growth 86K 36, Fibroblast inh 42, HUVEC inhibit 18
CC(=O)/C(=N\Nc1ccccc1)Sc1nncn1C	none (no result: H69AR growth 86K, Pyk2 oligo antag, Fibroblast inh, HUVEC inhibit)
Cc1cc(C)nc(Nc2n[nH]c(COc3ccccc3)n2)n1	none
CCOC(=O)CC(NC(=O)Cc1ccc(F)cc1)c1ccccc1Cl (configuration not stated)	none (no result: H69AR growth 86K, Pyk2 oligo antag, Fibroblast inh, HUVEC inhibit)
COc1ccc(Cl)cc1NC(=O)NC1CCCCC1	none
COc1ccc(Cl)cc1NC(=O)Nc1ccc(Br)cn1	H69AR growth 86K 37.7
COc1ccc(C(=O)c2sc(NC(C)C)nc2N)cc1OC	none
COc1ccccc1CNC(=O)c1nn(-c2ccc(C)cc2)c(=O)c2c1c1ccccc1n2C	H69AR growth 86K 5.2
COc1ccccc1CNC(=O)c1cc2c(=O)n(C)c3ccccc3c2n1C	H69AR growth 86K 26 (no result: Pyk2 oligo antag, HCT116 PTEN-null, bCat KO growth)
Cc1cc(C(F)F)n2nc(C(=O)Nc3sc4c(c3C#N)CCC4)nc2n1	none (no result: H69AR growth 86K, Fibroblast inh, HUVEC inhibit)
CCn1c(SCC(=O)Nc2sc3c(c2C#N)CCCC3)nnc1-c1ccncc1	H69AR growth 86K 0.9
O=C(Nc1nc(-c2nc3ccccc3s2)cs1)c1ccc(S(=O)(=O)N2CCOCC2)cc1	Pyk2 oligo antag -3.6
Cc1ccccc1NC(=O)c1c(O)c2cccc3c2n(c1=O)CCC3	H69AR growth 86K 31 (no result: Pyk2 oligo antag, HCT116 PTEN-null, bCat KO growth)
CCN(c1ccccc1)S(=O)(=O)c1ccc(Oc2ccc(-n3ccnc3)cc2)nc1	Fibroblast inh 49
Cc1cnc(Nc2nc3ccccc3o2)nc1C(=O)Nc1cccc(C(F)(F)F)c1	H69AR growth 86K 1.3, Fibroblast inh 44
CCOc1ccc(CC(=O)Nc2c(C(N)=O)oc3ccc(Br)cc23)cc1OCC	H69AR growth 86K 37 (no result: Pyk2 oligo antag)
COc1ccc(-c2nnn(CC(=O)NC3CCCc4ccccc43)n2)cc1OC (configuration not stated)	H69AR growth 86K 25 (no result: HCT116 PTEN-null, bCat KO growth)
Cc1ccc(CSc2nnc(-c3cccnc3)n2N)cc1	none
C=CCSc1nccc(-c2nn(-c3ccc(C)cc3)ccc2=O)n1	H69AR growth 86K 21
Cc1cc(Nc2cccc([N+](=O)[O-])c2)n2c(nc3ccccc32)c1C#N	bCat KO growth 3.4 (no result: H69AR growth 86K, Fibroblast inh, HUVEC inhibit)
COc1cccc(C(=O)Nc2nc(-c3ccc(S(=O)(=O)N4CCOCC4)cc3)cs2)c1	Pyk2 oligo antag -3.3
Cc1[nH]nc(SCC(=O)NCc2ccc(Cl)cc2)c1[N+](=O)[O-]	none (no result: H69AR growth 86K, Pyk2 oligo antag, Fibroblast inh, HUVEC inhibit)
COc1ccccc1N1CCN(c2cc(C)nc3nc(C)nn23)CC1	H69AR growth 86K 40 (no result: Pyk2 oligo antag)
